What was measured:
[1] = tested on: Hepatitis B virus; test: Concentration required to inhibit 50% of cytoplasmic HBV-DNA synthesis
[2] = Cytotoxic concentration of compound required for 50% extinction of HuH-6 cells; type: functional; settings: Homo sapiens
Procedure, shortened: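 HuH-6 cells (parent of HB611) seeded at 1 × 10⁵ cells/mL, cultured 3 days at 37 °C, 5% CO₂ in DMEM with 10% FBS plus compound; MTS added, further 2 h at 37 °C; viability by absorbance at 490 nm; CC50 determined.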

[3] = tested on: Human alphaherpesvirus 1; test: Anti-HSV-1 activity of the compound; type: functional, organism-based

Row | SMILES | IC50 [1] | CC50 [2] | IC50 [3]
1 | COc1ccc(Sc2nc(N)nc3c2ncn3CCOCP(=O)(O)OCC(F)(F)F)cc1 | 0.07 µM | – | –
2 | CCOc1ccc(Sc2nc(N)nc3c2ncn3CCOCP(=O)(OCC(F)(F)F)OCC(F)(F)F)cc1 | 0.64 µM | > 1000 µM | –
3 | COc1ccc(Sc2nc(N)nc3c2ncn3CCOCP(=O)(OCC(F)(F)F)OCC(F)(F)F)cc1 [ALAMIFOVIR] | 0.03 µM | > 1000 µM | –
4 | CC(C)COc1ccc(Sc2nc(N)nc3c2ncn3CCOCP(=O)(OCC(F)(F)F)OCC(F)(F)F)cc1 | 0.84 µM | 100 µM | –
5 | Nc1ncnc2c1ncn2CCOCP(=O)(O)O [ADEFOVIR] | 0.2 µM | > 1000 µM | –
6 | Cc1ccc(Sc2nc(N)nc3c2ncn3CCOCP(=O)(OCC(F)(F)F)OCC(F)(F)F)cc1 | 0.06 µM | 110 µM | –
7 | Nc1nc(Sc2ccc3ccccc3c2)c2ncn(CCOCP(=O)(OCC(F)(F)F)OCC(F)(F)F)c2n1 | 0.09 µM | 198 µM | –
8 | CCCOc1ccc(Sc2nc(N)nc3c2ncn3CCOCP(=O)(OCC(F)(F)F)OCC(F)(F)F)cc1 | 0.87 µM | 250 µM | –
9 | CCCCOc1ccc(Sc2nc(N)nc3c2ncn3CCOCP(=O)(OCC(F)(F)F)OCC(F)(F)F)cc1 | > 1 µM | 260 µM | –
10 | Cc1ccccc1Sc1nc(N)nc2c1ncn2CCOCP(=O)(OCC(F)(F)F)OCC(F)(F)F | 0.08 µM | 340 µM | –
11 | Nc1nc(Sc2ccccc2)c2ncn(CCOCP(=O)(OCC(F)(F)F)OCC(F)(F)F)c2n1 | 0.05 µM | > 1000 µM | 25 µM
12 | CCc1ccc(Sc2nc(N)nc3c2ncn3CCOCP(=O)(OCC(F)(F)F)OCC(F)(F)F)cc1 | 0.4 µM | 170 µM | –
13 | CC(C)Oc1ccc(Sc2nc(N)nc3c2ncn3CCOCP(=O)(OCC(F)(F)F)OCC(F)(F)F)cc1 | 0.29 µM | 350 µM | –
14 | Cc1cccc(Sc2nc(N)nc3c2ncn3CCOCP(=O)(OCC(F)(F)F)OCC(F)(F)F)c1 | 0.09 µM | 150 µM | –
15 | Nc1nc(Sc2ccc([N+](=O)[O-])cc2)c2ncn(CCOCP(=O)(OCC(F)(F)F)OCC(F)(F)F)c2n1 | 0.52 µM | 380 µM | –
16 | COc1ccccc1Sc1nc(N)nc2c1ncn2CCOCP(=O)(OCC(F)(F)F)OCC(F)(F)F | 0.08 µM | > 1000 µM | –
17 | CC(C)c1ccc(Sc2nc(N)nc3c2ncn3CCOCP(=O)(OCC(F)(F)F)OCC(F)(F)F)cc1 | 0.98 µM | 170 µM | –
18 | COc1cccc(Sc2nc(N)nc3c2ncn3CCOCP(=O)(OCC(F)(F)F)OCC(F)(F)F)c1 | 0.04 µM | > 1000 µM | –
19 | Nc1nc(Sc2ccc(OC(F)(F)F)cc2)c2ncn(CCOCP(=O)(OCC(F)(F)F)OCC(F)(F)F)c2n1 | 0.06 µM | 820 µM | –
20 | Nc1ccn([C@@H]2CS[C@H](CO)O2)c(=O)n1 [LAMIVUDINE] | 2.2 µM | > 1000 µM | –
21 | Nc1nc(Sc2ccc(Cl)cc2)c2ncn(CCOCP(=O)(OCC(F)(F)F)OCC(F)(F)F)c2n1 | 0.12 µM | 62 µM | –
